According to ChEMBL document CHEMBL3600335 (Bioorg Med Chem Lett, 2015):
pIC50, pKd: −log10 of the molar value. In brackets after ≈: the same amount, converted by molar mass. Activity calls are given as the source filed them. The rule behind the calls is not given here.

How the values were obtained:
Human alphaherpesvirus 1 [1] = test: Antiviral activity against HSV-1 15578 infected in African green monkey Vero cells assessed as reduction of virus-induced cytopathic effect after 4 to 6 days by light microscopic analysis; assay type: functional, organism-based; conditions: Human alphaherpesvirus 1, 15578, Vero
[2] = Selectivity index, ratio of CC50 for African green monkey Vero cells to IC50 for HSV-1 15578; assay type: functional
[3] = Cytotoxicity against African green monkey Vero cells assessed as cell viability after 3 days by MTT assay; assay type: cell-based; conditions: chlorocebus sabaeus
[4] = Solubility of the compound in water at room temperature; assay type: physicochemical
Human alphaherpesvirus 2 [5] = test: Antiviral activity against HSV-2 186 infected in African green monkey Vero cells assessed as inhibition of viral yield after 48 hrs by crystal violet staining; assay type: functional, cell-based, strain 186
Outline: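 Viral replication yield reduction assay against HSV-2 strain 186 over a range of drug concentrations. Viral titer was averaged from quadruplicate samples at each concentration, and IC50 was calculated from the titers. Compounds were tested in two separate experiments.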

Human alphaherpesvirus 1 [6] = test: Antiviral activity against HSV-1 KOS infected in African green monkey RC-37 cells assessed as inhibition of viral replication incubated with virus for 1 hr followed by viral adsorbtion to cells for 1 hr measured after 3 days by plaque reduction assay; assay type: functional, organism-based; conditions: Human alphaherpesvirus 1, KOS
[7] = Cytotoxicity against African green monkey RC-37 cells assessed as cell viability after 3 days by neutral red uptake assay; assay type: cell-based; conditions: chlorocebus aethiops
[8] = Selectivity index, ratio of CC50 for African green monkey Vero cells to IC50 for HSV-2 186; assay type: functional
[9] = Selectivity index, ratio of CC50 for African green monkey RC-37 cells to IC50 for HSV-1 KOS; assay type: functional
Albumin [10] = biological target: T1, Albumin (Homo sapiens, UniProt P02768); test: Binding affinity to human serum albumin with excitation at 285 nm after 30 mins by fluorescence spectrophotometric analysis; assay type: ADME
T1 sequence (P02768 whole entry): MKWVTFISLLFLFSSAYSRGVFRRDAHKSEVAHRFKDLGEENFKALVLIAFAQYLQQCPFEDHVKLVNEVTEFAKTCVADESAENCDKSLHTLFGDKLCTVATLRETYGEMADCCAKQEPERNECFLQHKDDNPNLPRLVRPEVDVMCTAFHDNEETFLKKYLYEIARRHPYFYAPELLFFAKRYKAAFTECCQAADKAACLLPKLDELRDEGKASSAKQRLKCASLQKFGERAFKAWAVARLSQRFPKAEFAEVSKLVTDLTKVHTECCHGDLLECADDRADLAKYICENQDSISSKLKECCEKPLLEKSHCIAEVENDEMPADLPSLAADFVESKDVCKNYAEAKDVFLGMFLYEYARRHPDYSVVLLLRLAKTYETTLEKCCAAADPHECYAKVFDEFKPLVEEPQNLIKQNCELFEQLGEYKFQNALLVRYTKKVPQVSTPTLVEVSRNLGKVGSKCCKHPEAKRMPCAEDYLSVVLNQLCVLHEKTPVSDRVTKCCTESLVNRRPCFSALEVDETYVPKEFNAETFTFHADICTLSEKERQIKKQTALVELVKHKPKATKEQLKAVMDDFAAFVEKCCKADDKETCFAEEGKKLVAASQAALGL

Albumin [11] = biological target: T1, Albumin; test: Binding affinity to human serum albumin with excitation at 295 nm after 30 mins by fluorescence spectrophotometric analysis; assay type: ADME
Albumin [12] = biological target: T1, Albumin; test: Binding affinity to human serum albumin with excitation at 285 nm assessed as association constant by fluorescence emission spectroscopic analysis; assay type: ADME; conditions: isolated protein, 0.285 µM
Albumin [13] = biological target: T1, Albumin; test: Binding affinity to human serum albumin with excitation at 285 nm by fluorescence emission spectroscopic analysis; assay type: ADME
Outline: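 Human serum albumin was titrated by fluorescence with the compound, using excitation at 285 nm. Kd was calculated from the titration spectra.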

[14] = Cytotoxicity against African green monkey Vero cells assessed as cell viability after 48 hrs by Alamar Blue assay; assay type: cell-based; conditions: chlorocebus sabaeus
Human alphaherpesvirus 1 [15] = test: Antiviral activity against HSV-1 F infected in African green monkey Vero cells after 2 days by plaque reduction assay; assay type: functional, organism-based; conditions: Human alphaherpesvirus 1, strain F, 48 h
Human alphaherpesvirus 2 [16] = test: Antiviral activity against HSV-2 G infected in African green monkey Vero cells after 2 days by plaque reduction assay; assay type: functional, organism-based; conditions: Human alphaherpesvirus 2, strain G, 48 h
[17] = Cytotoxicity against African green monkey Vero cells after 2 days by neutral red uptake assay; assay type: cell-based; conditions: chlorocebus sabaeus
[18] = Selectivity index, ratio of CC50 for African green monkey Vero cells to IC50 for HSV-1 F; assay type: functional
[19] = Selectivity index, ratio of CC50 for African green monkey Vero cells to IC50 for HSV-2 G; assay type: functional
[20] = biological target: Human immunodeficiency virus type 1 reverse transcriptase (Human immunodeficiency virus 1) (UniProt Q72547); test: Inhibition of HIV-1 reverse transcriptase in human Jurkat cells assessed as ratio MTT activity to reverse transcriptase activity with compound/reverse transcriptase activity with DMSO at 1 ug/ml after 72 hrs; assay type: cell-based
Outline: (§1)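 Jurkat cells infected with HIV-1 in the presence of compound, with DMSO as solvent control. Viability was read by MTT assay and HIV replication by reverse transcriptase activity assay. The value is the ratio MTT activity/(RT activity with compound/RT activity in DMSO).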

[21] = biological target: Human immunodeficiency virus type 1 reverse transcriptase (Human immunodeficiency virus 1) (UniProt Q72547); test: Inhibition of HIV-1 reverse transcriptase in human Jurkat cells assessed as ratio MTT activity to reverse transcriptase activity with compound/reverse transcriptase activity with DMSO at 5 ug/ml after 72 hrs; assay type: cell-based; outline: as §1
[22] = biological target: Human immunodeficiency virus type 1 reverse transcriptase (Human immunodeficiency virus 1) (UniProt Q72547); test: Inhibition of HIV-1 reverse transcriptase at 37.5 to 150 ug/ml by Roche colorimetric assay
[23] = Selectivity index, ratio of CC50 for African green monkey Vero cells to IC50 for HSV-1 7401H; assay type: functional
[24] = Cytotoxicity against African green monkey Vero cells assessed as cell viability after 2 days by trypan blue exclusion assay; assay type: cell-based; conditions: chlorocebus sabaeus
Human alphaherpesvirus 1 [25] = test: Antiviral activity against HSV-1 7401H infected in African green monkey Vero cells after 2 to 3 days by plaque reduction assay; conditions: Human alphaherpesvirus 1, 7401H
Human alphaherpesvirus 1 [26] = test: Antiviral activity against HSV-1 15577 infected in African green monkey Vero cells assessed as reduction of virus-induced cytopathic effect after 4 to 6 days by light microscopic analysis; assay type: functional, organism-based; conditions: Human alphaherpesvirus 1, 15577, Vero
[27] = Human alphaherpesvirus 2, strain 186, Vero, 48 h

Question: Which results are given for `C=C(C)[C@@H]1CC[C@]2(C(=O)O)CC[C@]3(C)[C@H](CC[C@@H]4[C@@]5(C)CC[C@@H](OS(=O)(=O)O)C(C)(C)[C@@H]5CC[C@]43C)[C@@H]12`?
Answer: pIC50 (Human alphaherpesvirus 1 [1]): 4.34; Ratio CC50/IC50 [2]: 5; CC50 at 72 h [3]: 228 µM

Question: What does the source list for `C=C(C)[C@@H]1CC[C@]2(C(=O)O)CC[C@]3(C)[C@H](CC[C@@H]4[C@@]5(C)CC[C@H](O)C(C)(C)[C@@H]5CC[C@]43C)[C@@H]12` [BETULINIC ACID]?
Answer: solubility [4]: 0.02 µg/mL (≈ 0.0438 µM); pIC50 (Human alphaherpesvirus 2 [5]; [27]): 5.80; pIC50 (Human alphaherpesvirus 1 [6]): 6.15; CC50 at 72 h [7]: 10.9 µM; Ratio CC50/IC50 [8]: >62.5; Ratio CC50/IC50 [9]: 15.6; pKd (Albumin [10]): 5.35; pKd (Albumin [11]): 5.89; Ka (Albumin [12]): 1.685 ×10⁶ /M; pKd (Albumin [13]): 6.23

Question: With `C=C(C)[C@@H]1CC[C@]2(C(=O)N[C@H](C)C(=O)[O-])CC[C@]3(C)[C@H](CC[C@@H]4[C@@]5(C)CC[C@H](O)C(C)(C)[C@@H]5CC[C@]43C)[C@@H]12.C[N+](C)(C)CCO` as the compound, how does the pIC50 (Human alphaherpesvirus 2 [5]; [27]) read?
Answer: 6.22

Question: And the CC50 at 48 h [14]?
Answer: > 100 µM

Question: What about the “Ratio CC50/IC50” value [8] of the same compound?
Answer: >166.7

Question: What about the pKd (Albumin [10]) of the same compound?
Answer: 4.33

Question: And the pKd (Albumin [11])?
Answer: 4.43

Question: Which results are given for `C=C(C)[C@@H]1CC[C@]2(CO)CC[C@]3(C)[C@H](CC[C@@H]4[C@@]5(C)CC[C@H](O)C(C)(C)[C@@H]5CC[C@]43C)[C@@H]12` [BETULIN]?
Answer: pIC50 (Human alphaherpesvirus 1 [15]): 6.05; pIC50 (Human alphaherpesvirus 2 [16]): 5.03; pIC50 (Human alphaherpesvirus 1 [6]): 6.15; CC50 at 48 h [17]: 165 µM; CC50 at 72 h [7]: 49.7 µM; Ratio CC50/IC50 [18]: 183; Ratio CC50/IC50 [19]: 17.6; Ratio CC50/IC50 [9]: 71

Question: With `C=C(C)[C@@H]1CC[C@]2(C(=O)N[C@H](C)C(=O)[O-])CC[C@]3(C)[C@H](CC[C@@H]4[C@@]5(C)CC[C@H](O)C(C)(C)[C@@H]5CC[C@]43C)[C@@H]12.CCCCCCCCCCCC[N+](C)(C)Cc1ccccc1` as the compound, how does the pIC50 (Human alphaherpesvirus 2 [5]; [27]) read?
Answer: 6.05

Question: And the CC50 at 48 h [14]?
Answer: 10.5 µM

Question: And the “Ratio CC50/IC50” value [8]?
Answer: 11.6

Question: And the pKd (Albumin [10])?
Answer: 4.72

Question: What about the pKd (Albumin [11]) of the same compound?
Answer: 4.72

Question: Which Ratio [20] does the source give for `C=C(C)[C@@H]1CC[C@]2(C(=O)O)CC[C@]3(C)[C@H](CC[C@@H]4[C@@]5(C)CC[C@H](O)C(C)(C)[C@@H]5CC[C@]43C)[C@@H]12` here?
Answer: 0.158

Question: What about the Ratio [21] of the same compound?
Answer: 0.649

Question: What about the inhibition [22] of the same compound?
Answer: inactive

Question: With `C=C(C)[C@@H]1CC[C@]2(C(=O)[O-])CC[C@]3(C)[C@H](CC[C@@H]4[C@@]5(C)CC[C@H](O)C(C)(C)[C@@H]5CC[C@]43C)[C@@H]12.CCCCCCCCCCCC[N+](C)(C)Cc1ccccc1` as the compound, how does the pIC50 (Human alphaherpesvirus 2 [5]; [27]) read?
Answer: 5.14

Question: What about the CC50 at 48 h [14] of the same compound?
Answer: 12 µM

Question: What about the “Ratio CC50/IC50” value [8] of the same compound?
Answer: 1.7

Question: What about the pKd (Albumin [10]) of the same compound?
Answer: 5.80

Question: What about the pKd (Albumin [11]) of the same compound?
Answer: 5.72

Question: With `C=C(C)[C@@H]1CC[C@]2(C(=O)[O-])CC[C@]3(C)[C@H](CC[C@@H]4[C@@]5(C)CC[C@H](O)C(C)(C)[C@@H]5CC[C@]43C)[C@@H]12.C[N+](C)(C)CCO` as the compound, how does the pIC50 (Human alphaherpesvirus 2 [5]; vero) read?
Answer: 6.05

Question: And the CC50 at 48 h [14]?
Answer: > 100 µM

Question: What about the “Ratio CC50/IC50” value [8] of the same compound?
Answer: >111.1

Question: And the pKd (Albumin [10])?
Answer: 5.41

Question: And the pKd (Albumin [11])?
Answer: 5.40

Question: Which results are given for `C=C(C)[C@@H]1CC[C@]2(C(=O)O)CC[C@]3(C)[C@H](CC[C@@H]4[C@@]5(C)CCC(=O)C(C)(C)[C@@H]5CC[C@]43C)[C@@H]12` [BETUNOLIC ACID]?
Answer: Ratio CC50/IC50 [23]: 6.2; CC50 at 48 h [24]: 35.6 µM; pIC50 (Human alphaherpesvirus 1 [25]): 5.24

Question: With `C=C(C)[C@@H]1CC[C@]2(C(=O)O)CC[C@]3(C)[C@H](CC[C@@H]4[C@@]5(C)CC[C@@H](O)[C@@](C)(C(=O)O)[C@@H]5CC[C@]43C)[C@@H]12` as the compound, how does the pIC50 (Human alphaherpesvirus 1 [26]) read?
Answer: 4.19
